From ChEMBL document CHEMBL1240414, “Synthesis and anticonvulsant activity of new 6-methyl-1-substituted-4,6-diazaspiro[2.4]heptane-5,7-diones” (Eur J Med Chem, 2010)
Active and inactive are the calls of the source.

Assays:
Mus musculus [1] = experiment: Neurotoxicity in Kunming mouse assessed as minimum motor impairment at 30 mg/kg, ip after 0.5 hrs by rotarod test; type: toxicity, organism-based; set-up: dose 30 mg/kg, route intraperitoneal; details: in vivo
In short: (§1)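 Rotorod neurotoxicity in male Kunming mice (20 ± 2.0 g) given ip doses of 30, 100 or 300 mg/kg as a suspension in 0.5% methylcellulose, one to four mice per dose. Motor impairment was examined at 0.5 h and 4.0 h after injection. Reported as number of animals showing toxicity/number tested.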

Mus musculus [2] = experiment: Neurotoxicity in Kunming mouse assessed as minimum motor impairment at 100 mg/kg, ip after 0.5 hrs by rotarod test; type: toxicity, organism-based; set-up: dose 100 mg/kg, route intraperitoneal; details: in vivo; in short: as §1
Mus musculus [3] = experiment: Anticonvulsant activity in Kunming mouse assessed as protection against maximal electroshock-induced seizures at 30 mg/kg, ip after 0.5 hrs; type: functional, organism-based; set-up: dose 30 mg/kg
Mus musculus [4] = experiment: Anticonvulsant activity in Kunming mouse assessed as protection against maximal electroshock-induced seizures at 100 mg/kg, ip after 0.5 hrs; type: functional, organism-based; set-up: dose 100 mg/kg
Mus musculus [5] = experiment: Anticonvulsant activity in Kunming mouse assessed as protection against subcutaneous pentylenetetrazole-induced seizures at 100 mg/kg, ip after 0.5 hrs; type: functional, organism-based; set-up: dose 100 mg/kg
In short: (§2)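 Male Kunming mice (20 ± 2.0 g) received the compound ip as a suspension in 0.5% methylcellulose at 30, 100 or 300 mg/kg, one to four mice per dose. Pentylenetetrazole in 0.9% saline was given sc at 0.5 h and 4.0 h after dosing. Protection meant no threshold seizure (one clonic spasm episode of at least 5 s). Scored as protected/tested.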

Mus musculus [6] = experiment: Anticonvulsant activity in Kunming mouse assessed as protection against subcutaneous pentylenetetrazole-induced seizures at 30 mg/kg, ip after 0.5 hrs; type: functional, organism-based; set-up: dose 30 mg/kg; in short: as §2
Mus musculus [7] = experiment: Anticonvulsant activity in Kunming mouse assessed as protection against subcutaneous pentylenetetrazole-induced seizures at 30 mg/kg, ip after 4 hrs; type: functional, organism-based; set-up: dose 30 mg/kg; in short: as §2
Mus musculus [8] = experiment: Neurotoxicity in Kunming mouse assessed as minimum motor impairment at 100 mg/kg, ip after 4 hrs by rotarod test; type: toxicity, organism-based; set-up: dose 100 mg/kg, route intraperitoneal; details: in vivo; in short: as §1
Mus musculus [9] = experiment: Anticonvulsant activity in Kunming mouse assessed as protection against maximal electroshock-induced seizures at 30 mg/kg, ip after 4 hrs; type: functional, organism-based; set-up: dose 30 mg/kg
Mus musculus [10] = experiment: Anticonvulsant activity in Kunming mouse assessed as protection against subcutaneous pentylenetetrazole-induced seizures at 100 mg/kg, ip after 4 hrs; type: functional, organism-based; set-up: dose 100 mg/kg; in short: as §2
Mus musculus [11] = experiment: Neurotoxicity in Kunming mouse assessed as minimum motor impairment at 30 mg/kg, ip after 4 hrs by rotarod test; type: toxicity, organism-based; set-up: dose 30 mg/kg, route intraperitoneal; details: in vivo; in short: as §1
Mus musculus [12] = experiment: Anticonvulsant activity in Kunming mouse assessed as protection against subcutaneous pentylenetetrazole-induced seizures at 300 mg/kg, ip after 4 hrs; type: functional, organism-based; set-up: dose 300 mg/kg; in short: as §2
Mus musculus [13] = experiment: Anticonvulsant activity in Kunming mouse assessed as protection against maximal electroshock-induced seizures at 100 mg/kg, ip after 4 hrs; type: functional, organism-based; set-up: dose 100 mg/kg
Mus musculus [14] = experiment: Anticonvulsant activity in Kunming mouse assessed as protection against maximal electroshock-induced seizures at 300 mg/kg, ip after 4 hrs; type: functional, organism-based; set-up: dose 300 mg/kg
Mus musculus [15] = experiment: Anticonvulsant activity in Kunming mouse assessed as protection against maximal electroshock-induced seizures at 300 mg/kg, ip after 0.5 hrs; type: functional, organism-based; set-up: dose 300 mg/kg
Mus musculus [16] = experiment: Neurotoxicity in Kunming mouse assessed as minimum motor impairment at 300 mg/kg, ip after 0.5 hrs by rotarod test; type: toxicity, organism-based; set-up: dose 300 mg/kg, route intraperitoneal; details: in vivo; in short: as §1
Mus musculus [17] = experiment: Anticonvulsant activity in Kunming mouse assessed as protection against subcutaneous pentylenetetrazole-induced seizures at 300 mg/kg, ip after 0.5 hrs; type: functional, organism-based; set-up: dose 300 mg/kg; in short: as §2
Mus musculus [18] = experiment: Neurotoxicity in Kunming mouse assessed as minimum motor impairment at 300 mg/kg, ip after 4 hrs by rotarod test; type: toxicity, organism-based; set-up: dose 300 mg/kg, route intraperitoneal; details: in vivo; in short: as §1

SMILES | Activity (Mus musculus [1]) | Activity (Mus musculus [2]) | Activity (Mus musculus [3]) | Activity (Mus musculus [4]) | Activity (Mus musculus [5]) | Activity (Mus musculus [6]) | Activity (Mus musculus [7]) | Activity (Mus musculus [8]) | Activity (Mus musculus [9]) | Activity (Mus musculus [10]) | Activity (Mus musculus [11]) | Activity (Mus musculus [12]) | Activity (Mus musculus [13]) | Activity (Mus musculus [14]) | Activity (Mus musculus [15]) | Activity (Mus musculus [16]) | Activity (Mus musculus [17]) | Activity (Mus musculus [18])
CN1C(=O)NC2(CC2c2ccc(Cl)cc2)C1=O (configuration not stated) | Non-toxic | Toxic | inactive | Active | inactive | inactive | inactive | Toxic | inactive | inactive | Non-toxic | inactive | inactive |  |  |  |  | 
CCC1CC12NC(=O)N(C)C2=O (configuration not stated) | Non-toxic | Non-toxic | inactive |  | inactive | inactive | inactive | Non-toxic | inactive | inactive | Non-toxic |  | inactive | Active | Active | Non-toxic | inactive | 
CC(C)CC1CC12NC(=O)N(C)C2=O (configuration not stated) | Toxic | Non-toxic | Active | Active | inactive | Active | inactive | Non-toxic | inactive | inactive | Non-toxic | inactive |  |  |  | Toxic |  | Non-toxic
CC(C)C1CC12NC(=O)N(C)C2=O (configuration not stated) | Non-toxic | Non-toxic | Active | Active | inactive | inactive | inactive | Non-toxic |  | inactive | Non-toxic | inactive |  | Active |  | Non-toxic | inactive | 
Cc1ccc(C2CC23NC(=O)N(C)C3=O)cc1 (configuration not stated) | Non-toxic | Non-toxic | Active | Active | inactive | inactive | inactive | Non-toxic | inactive | inactive | Non-toxic |  |  |  |  | Toxic |  | Non-toxic
CN1C(=O)NC2(CC2c2ccccc2Cl)C1=O (configuration not stated) | Non-toxic |  | inactive |  | inactive | inactive | inactive | Non-toxic | inactive | inactive | Non-toxic | inactive | inactive | inactive | Active | Toxic | inactive | Toxic
CCC(CC)C1CC12NC(=O)N(C)C2=O (configuration not stated) | Non-toxic | Non-toxic | inactive |  | inactive | inactive | inactive | Non-toxic | inactive | inactive | Non-toxic |  | inactive |  | Active | Non-toxic | inactive | Non-toxic
CCCC1CC12NC(=O)N(C)C2=O (configuration not stated) | Toxic | Non-toxic | inactive | Active | inactive | inactive | inactive | Non-toxic | inactive | inactive | Non-toxic | inactive |  | Active |  | Toxic | inactive | Toxic
COc1ccc(OC)c(C2CC23NC(=O)N(C)C3=O)c1 (configuration not stated) | Non-toxic | Non-toxic | Active | Active | inactive | inactive | inactive | Non-toxic | inactive | inactive | Non-toxic | inactive |  |  |  |  | inactive | 
COc1ccc(C2CC23NC(=O)N(C)C3=O)cc1OC (configuration not stated) | Non-toxic | Non-toxic | Active | Active | inactive | inactive | inactive | Non-toxic | inactive | inactive | Non-toxic |  |  | Active |  |  |  | 
CN1C(=O)NC2(CC2c2ccco2)C1=O (configuration not stated) | Toxic |  | inactive | inactive | inactive | inactive | inactive |  | inactive | inactive | Non-toxic | inactive | inactive | inactive | Active |  | inactive | 
CN1C(=O)NC2(CC2c2ccc(Br)cc2)C1=O (configuration not stated) | Non-toxic |  | inactive | inactive | inactive | inactive | inactive | Non-toxic | inactive | inactive | Non-toxic | inactive | inactive | Active | Active | Non-toxic | inactive | 
COc1ccc(C2CC23NC(=O)N(C)C3=O)cc1 (configuration not stated) | Non-toxic | Non-toxic | inactive |  | inactive | inactive | inactive | Non-toxic | inactive | inactive | Non-toxic | inactive | inactive | Active | Active | Non-toxic |  | Non-toxic
COc1cc(C2CC23NC(=O)N(C)C3=O)cc(OC)c1OC (configuration not stated) | Non-toxic | Non-toxic | inactive | Active | inactive | inactive | inactive | Non-toxic | inactive | inactive | Non-toxic |  | inactive | Active |  | Non-toxic |  | Non-toxic
